This experiment deals with T1, Sodium- and chloride-dependent GABA transporter 2 (Mus musculus, UniProt P31649).
T1 sequence (P31649 whole entry): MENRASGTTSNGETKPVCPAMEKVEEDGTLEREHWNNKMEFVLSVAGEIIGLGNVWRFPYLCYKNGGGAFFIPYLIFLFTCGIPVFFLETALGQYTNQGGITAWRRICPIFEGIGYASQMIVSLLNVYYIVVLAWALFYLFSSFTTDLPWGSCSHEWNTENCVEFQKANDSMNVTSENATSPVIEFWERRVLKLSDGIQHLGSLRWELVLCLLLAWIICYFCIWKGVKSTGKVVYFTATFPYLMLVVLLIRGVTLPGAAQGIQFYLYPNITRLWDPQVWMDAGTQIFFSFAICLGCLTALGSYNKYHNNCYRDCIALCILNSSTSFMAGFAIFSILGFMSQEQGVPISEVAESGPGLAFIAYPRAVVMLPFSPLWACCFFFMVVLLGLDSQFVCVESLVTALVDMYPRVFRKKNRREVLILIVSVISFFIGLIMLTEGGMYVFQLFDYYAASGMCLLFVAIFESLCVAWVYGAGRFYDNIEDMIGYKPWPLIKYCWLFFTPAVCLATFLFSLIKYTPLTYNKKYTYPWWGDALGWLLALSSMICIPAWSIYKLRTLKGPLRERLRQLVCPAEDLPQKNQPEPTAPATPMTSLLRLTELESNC
Briefly: Inhibition of mouse GAT2 expressed in HEK293 cell line assessed as inhibition of [3H]GABA uptake measured after 35 mins by liquid scintillation method. In outline: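 [3H]GABA uptake assay at each mGAT subtype, with screening at 100 µM inhibitor. […] Otherwise, the remaining uptake at 100 µM is reported as a percentage. Values without SEM come from a single triplicate experiment.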
What is called IC50 is the midpoint of a concentration-inhibition curve. For the compound `O=C(O)C1=CCCN(CCON=C(c2ccccc2)c2ccccc2)C1`, the half-inhibitory concentration (IC50) was found to be 631 µM. As for `NCC(O)C(=O)O` (stereo unspecified), the figure is 229 µM; as for `Cc1ccsc1C(=CCCN(C)C(CCO)C(=O)NCc1ccccc1)c1sccc1C` (stereo unspecified), 20.4 µM.

Regarding `Cc1ccsc1C(=CCCN(C)C(CCO)C(=O)NCc1ccccc1Cl)c1sccc1C` (stereo unspecified), the IC50 amounted to 10.5 µM. As for `Cc1ccsc1C(=CCCN(C)C(CCO)C(=O)NCc1ccc(F)cc1)c1sccc1C` (stereo unspecified), the figure is 5.62 µM. As for `Cc1ccc(CNC(=O)C(CCO)N(C)CCC=C(c2sccc2C)c2sccc2C)cc1` (stereo unspecified), the figure is 9.77 µM; as for `Cc1ccsc1C(=CCCN(C)C(CCO)C(=O)NCc1ccc(F)cc1F)c1sccc1C` (stereo unspecified), 10 µM; as for `Cc1ccsc1C(=CCCN(C)C(CC(C)O)C(=O)NCc1ccccc1)c1sccc1C` (stereo unspecified), 8.91 µM. Under `Cc1ccsc1C(=CCCN(C)C(CC(C)O)C(=O)NCc1ccccc1Cl)c1sccc1C` (stereo unspecified) stands 10.4 µM. On to `Cc1ccsc1C(=CCCN(C)C(CC(C)O)C(=O)NCc1ccc(Cl)cc1)c1sccc1C` (stereo unspecified), for which the IC50 turned out to be 10.5 µM. Under `Cc1ccsc1C(=CCCN(C)C(CC(C)O)C(=O)NCc1ccc(F)cc1)c1sccc1C` (stereo unspecified) stands 26.3 µM. As for `Cc1ccc(CNC(=O)C(CC(C)O)N(C)CCC=C(c2sccc2C)c2sccc2C)cc1` (stereo unspecified), the figure is 17 µM. Under `Cc1ccsc1C(=CCCN(C)C(CCN)C(=O)NCc1ccccc1)c1sccc1C` (stereo unspecified) stands 5.5 µM; under `Cc1ccc(CNC(=O)C(CCN)N(C)CCC=C(c2sccc2C)c2sccc2C)cc1` (stereo unspecified), 7.76 µM. Regarding `CC(=O)NCCC(C(=O)NCc1ccccc1Cl)N(C)CCC=C(c1sccc1C)c1sccc1C` (stereo unspecified), the IC50 amounted to 4.47 µM. As for `O=C(O)C1=CCCN(CCO/N=C/c2ccccc2-c2ccc(Cl)cc2Cl)C1`, the figure is 49 µM; as for `Cc1ccsc1C(=CCCN(C)C(CO)C(=O)NCc1ccccc1)c1sccc1C` (stereo unspecified), 30.9 µM. As for `Cc1ccsc1C(=CCCN(C)C(CO)C(=O)NCc1ccc(Cl)cc1)c1sccc1C` (stereo unspecified), the figure is 15.8 µM. As for `Cc1ccsc1C(=CCCN(C)C(CO)C(=O)NCc1ccc(F)cc1)c1sccc1C` (stereo unspecified), the figure is 22.4 µM; as for `Cc1ccc(CNC(=O)C(CO)N(C)CCC=C(c2sccc2C)c2sccc2C)cc1` (stereo unspecified), 24 µM; as for `Cc1ccsc1C(=CCCN(C)C1CCc2onc(O)c2C1)c1sccc1C` (stereo unspecified), 25.7 µM.
